According to the EternaBench riboswitch data:

Tested on: MS2 coat protein
Assay: apparent Kd, MS2 coat protein; higher = weaker binding; RNA-MaP array; FMN 200 µM where present
In short: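 Stalled E. coli RNA polymerase produced the designs on Illumina sequencing-chip clusters. SNAP-549-labelled MS2 coat protein was added from 0.7 or 1.5 nM, doubling to 3 µM, without and then with constant ligand, in 100 mM Tris-HCl pH 7.5, 80 mM KCl, 4 mM MgCl2, BSA, DTT, yeast tRNA and Tween-20. The apparent Kd is the median of filtered per-cluster fits of green signal normalised to red-channel RNA signal and control-cluster median Fmax.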

[1] = designed as: OFF switch for flavin mononucleotide, no ligand
[2] = ligand present: flavin mononucleotide, designed as: OFF switch for flavin mononucleotide
[3] = designed as: ON switch for flavin mononucleotide, no ligand
[4] = ligand present: flavin mononucleotide, designed as: ON switch for flavin mononucleotide

| Sequence | apparent Kd [1] | apparent Kd [2] | apparent Kd [3] | apparent Kd [4] |
| --- | --- | --- | --- | --- |
| GGUGCGUUUGUGAGGAUAUGCUGGUCCUUGGUUCGGCAGAAGGCACAUGAGGAUCACCCAUGUGGUGUCGUACC | 16.7 nM | 48.8 nM |  |  |
| AAGAAGUGAGGAUAUACAUGAGGAUCACCCAUGUAAAGAAGAAGAGGAGAGAAUAAAGGUAGAAGGCACAAGAA | 45.8 nM | 46 nM |  |  |
| GUACGUGGACAGAAGGCGACAUGAGGAUCACCCAUGUUGGCUCGGGUAUGACCAAUCCGCAUGAUUGAGGAUAUGUCUGCGGGC | 9.07 nM | 62.4 nM |  |  |
| GAUUCACAUGAGGAUCACCCAUGUCGUAAUAUGGGAGGAUAUACGUGGACCGUAGUCCGCGUAGAAGGCCUAAUUG |  |  | 172 nM | 36.6 nM |
| AAUAUAAAAGAGCUGGAUACUCAAACAUGAGGAUCACCCAUGUAGGAUAUCAGCACGAUAAGUGCUGAGAAGGACAACCAGCUC | 14.6 nM | 15.6 nM |  |  |
| AUCAGCUCGUCAGGAUAUACGUCACUGCGUCAGCACUGUGGUAAGAUCACAUGAGGAUCACCCAUGUAGAAGGGACGAGCUGAU | 17.7 nM | 172 nM |  |  |
| CAAAGUAGCACAGGAUAUCAUACAUGAGGAUCACCCAUGUCAAGAAGCAAAUGAGAAGGGUGCAGACGGUGUUGGAGCGGUUGC |  |  | 68.6 nM | 7.02 nM |
| UUUUAACAUGAGGAUCACCCAUGUGAGGAUAUCGAUUUUUAUAUUAAUAUUAAUAAAACGAGAAGGCACAUUUU | 123 nM | 79.3 nM |  |  |
| CACCGUUAGCGAGGAUAUCGUACAUGAGGAUCACCCAUGUAAUAAAUGAGAAUUUCGGAUGUAUGCGAGAAGGCGCAAAUCGGC | 59 nM | 43.4 nM |  |  |
| CUCUGCCGGCAGGAUAUUAGGUUACGAUGACGUUGAGAAGGGCUGACAUGAGGAUCACCCAUGUAGGGCUCCAU | 18.8 nM | 24.5 nM |  |  |
| UCGCGGGAGCAGAAGGGACAGGCCUAUUGUCGUGAGGUCUGCACUUAACAUGAGGAUCACCCAUGUCAGGAUAUGCCCACGCGA | 4.8 nM | 4.94 nM |  |  |
| CCCAUGUUAGGAUAUAUGGAAGGGCGCACGUGCACCCUAAGGUAGAAGGGACAUGAGGAUCACCCAUGUAAUAA | 152 nM | 228 nM |  |  |
| AUACGUGAGAAGGAUAUCACUCGCCAGAGGCGAUGAGAAGGUUUCACAUGAGGAUCACCCAUGUGCUCUUCUAG | 32 nM | 75.1 nM |  |  |
| ACCAGGCGAGGAUAUACUUAGAUUUUUUCGUUUAGUCUCGAACAUGAGGAUCACCCAUGUAGAAGGUGCUUCAC | 49.9 nM | 42.7 nM |  |  |
| ACCGUGUCAGGAUAUCCUGCUGUGCGGACUCUGUCUUCACGGGAGAAGGGACAUGAGGAUCACCCAUGUUUGAG | 20.2 nM | 25.4 nM |  |  |
| GAUUCACAUGAGGAUCACCCAUGUCGUUUAAUGGGAGGAUAUACGUGGACCGUAGUCCGCGUAGAAGGCCUAAUUG |  |  | 95.1 nM | 25.6 nM |
| UAUAUAUAGUAAGGAUAUGUAUUUAUUUUACAAACAGAAGGUACUGACAUGAGGAUCACCCAUGUUUUAGUGUGGGCAUGUAGA | 61.1 nM | 76.1 nM |  |  |
| AAAAAACAUGAGGAUCACCCAUGUUAGGAUAUCCUGCAGAAAAAAAAAAAAAACUGCAGGAGAAGGAGCAAGGA | 90 nM | 104 nM |  |  |
| UAAAAGACUAGCAAAUAAGUUCCACAUGAGGAUCACCCAUGUCAGGAUAUGAGCAGCAAAGCUGCUCAGAAGGGACAGCUAGUC | 5.53 nM | 6.99 nM |  |  |
| GCAUGCAUAGCGAUAUGAUCGAGAGAUCAUGUCGCUAAAUUUAGAAGGACAUGAGGAUCACCCAUGUAGGAUAUGGGAGCAUGU |  |  | 92.1 nM | 15.4 nM |
| UGAGCCUCGUGAGGAUAUACAUGAGGAUCACCCAUGUAAUAAAGUGAACGGAGGAAACUCCGAAUGUAGAAGGCACGAGGCUUA | 18.7 nM | 146 nM |  |  |
| GUUGCGUUUGUGAGGAUAUGCUGGUCCUUGGUUCGGCAGAAGGCACAUGAGGAUCACCCAUGUGGUGUCGUUCC | 14.2 nM | 22.4 nM |  |  |
| CGGGCGCGAGGAUAUACAUGAGGAUCACCCAUGUAACGGGUUUGAAUCGGGCUUGCGUGUAGAAGGUGUGUUUG | 86 nM | 73.8 nM |  |  |
| AAUCUGUCGGUAGGAUAUCAGUUAGGAGAGCCGACAUGAGGAUCACCCAUGUACAGAAUCAAGGGUGAGAAGGACCGGGUAGUA |  |  | 114 nM | 111 nM |
| AAAGCAACAUGAGGAUCACCCAUGUAGGAUAUCGCUAUUGUAAUCAUGAAACAUGAUUACAAUAGCGAGAAGGACAUAUGCAAA | 11.3 nM | 12.9 nM |  |  |
| CUUUAGCUAGGAUAUACAUGAGGAUCACCCAUGUUAGCGGCCAAUUGGACCGCGGGUUGUAGAAGGAGCAUUAA | 37.5 nM | 50.3 nM |  |  |
| GGAUCGAAAGUGAGGAUAUGCUGGUCCUUGGAUCAGCAGAAGGCACAUGAGGAUCACCCAUGUGUUCCCGGUCC | 19.7 nM | 99.8 nM |  |  |
